A selection: hits, their analogues and other compounds. The true share with any hit is near 4%.
Measles CPE: compounds protecting cells from measles virus cytopathic effect, primary screen, measles RdRp inhibitor project, single point, MLSMR library, absorbance; 140,000 tested, 1.5% active; Measles virus-infected cells, CPE protection; protection (pct of control), % at 4 µM; in the data active = protection mostly above about 24%, no sharp cut-off; inactive = mostly below about 26%
BB579 growth dn: growth inhibitors of yeast BB579 in restrictive medium, primary screen, yeast lifespan-shortening project, S. cerevisiae | OD615, 48 h | inhibition, % at 10 µM | 140,000 tested, 0.51% active | AID 804, 2007;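 active = inhibition above a set limit, 3 SD over the mean compound inhibition, cut at about 44% in these data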
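test system = yeast BB579 (DeaD) | buffer or medium = restrictive CSMM-D medium | doses = single compound dose of 10 µM, 0.25% DMSO final | times = 4 h preincubation and 48 h exposure at 30 °C | technique = culture absorbance at 615 nm | benchmarks = amphotericin B 10 µg/mL, positive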
MDM2 E3 inh: MDM2-luciferase reporter signal enhancers, primary screen, MDM2 E3 ligase inhibitor project, cell-based, luminescence, 1536-well; E3 ubiquitin-protein ligase Mdm2 (Homo sapiens), Q00987; cell-based MDM2 ubiquitination luciferase reporter, 2 h; 0 = plate control, 100 = twice control, blank-subtracted; signal enhancement, % at 5 µM; 210,000 tested, 0.11% active;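 active = signal enhancement of 30% or more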;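 note: luminescence tracks abundance of the self-degrading MDM2-luciferase fusion protein; higher signal means inhibition of MDM2 E3 ligase activity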
Target sequence (Q00987 whole entry, looked up, the tested form may be a part): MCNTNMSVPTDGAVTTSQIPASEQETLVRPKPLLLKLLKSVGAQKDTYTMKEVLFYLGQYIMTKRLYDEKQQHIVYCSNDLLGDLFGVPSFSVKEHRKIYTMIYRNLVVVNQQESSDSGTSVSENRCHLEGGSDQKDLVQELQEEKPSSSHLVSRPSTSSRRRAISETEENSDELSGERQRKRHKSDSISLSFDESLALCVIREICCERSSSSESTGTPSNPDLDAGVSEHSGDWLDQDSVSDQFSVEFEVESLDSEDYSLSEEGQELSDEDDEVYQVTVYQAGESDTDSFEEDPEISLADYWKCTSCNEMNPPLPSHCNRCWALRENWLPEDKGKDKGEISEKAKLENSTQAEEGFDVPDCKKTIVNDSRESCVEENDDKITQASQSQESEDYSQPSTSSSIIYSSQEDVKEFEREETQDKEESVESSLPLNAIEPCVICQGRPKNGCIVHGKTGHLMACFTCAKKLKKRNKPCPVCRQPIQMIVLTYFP
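system = mammalian cells stably expressing self-ubiquitinating, self-degrading MDM2 E3–luciferase fusion | quantity = 2000 cells per well seeded | incubation = 4 h cell settling then 2 h compound exposure, 37 °C | signal = SteadyLite luminescence, 15 min reagent step | benchmarks = plate control and blank wells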
RAM network inh: inhibitors of the yeast RAM network, primary screen, dse1pr::URA3 reporter, 5-FOA selection; AID 868, 2007; inhibition, % at 50 µM; S. cerevisiae dse1pr::URA3 reporter, 5-FOA growth OD615, 2 d; analog-sensitive cbk1-as2 kinase mutant strain; 190,000 tested, 1.8% active;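 active = inhibition above a set limit, 3 SD over mean compound inhibition, cut at about 8.4% in these data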;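 note: inhibition rescues growth on 5-FOA so higher OD means more RAM inhibition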
Yeast lifespan up: compounds extending yeast replicative lifespan, primary screen, S. cerevisiae, OD615; AID 775, 2007; inhibition of the nicotinamide effect, % at 10 µM; 130,000 tested, 0.68% active; S. cerevisiae growth with nicotinamide; deaD strain in restrictive glucose medium;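 active = inhibition above a set limit, placed 3 SD over the median of all compounds, cut at about 26% in these data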
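Assay system: DeaD-strain S. cerevisiae. Medium: CSMM-D glucose medium, restrictive. Reagent: nicotinamide, 1.5 mM, co-present with compound. Compound: 10 µM single point, 0.25% DMSO. Schedule: culture preincubation 4 h, compound exposure 48 h, both 30 °C. Detection: absorbance at 615 nm.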
INS promoter inh: inhibitors of insulin promoter-driven GFP, primary screen, imaging, TRM-6 cells (human fetal islet line), eGFP reporter, cell count; 130,000 tested, 0.9% active; AID 1273, 2008; reporter expression induced with tamoxifen; inhibition, % at 2 µM;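 active = inhibition above the mean plus 3 SD, with well images judged a real hit on visual review, cut at about 60% in these data, passing the limit was not always enough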
Of the large screens only hits and unclear results are named; the others gave an inactive call.

C=CCNCc1cccn1-c1sc2c(c1C#N)CCCC2	none
C#CCNc1nc(CC)nc2c1nnn2Cc1ccccc1F	none
COc1ccc(N2CCN(CCNC(=O)c3c(C)cc(=O)oc3C)CC2)cc1	none
CCOC(=O)c1sc(NC(=O)CSc2nc3c(c(=O)n2-c2ccc(C)cc2)SCC3)c(C(=O)OCC)c1C	none (no result: MDM2 E3 inh)
CCOC(=O)c1nn(-c2ccc(F)cc2)c2nc(-c3ccccc3)c(C#N)c(=O)n12	Yeast lifespan up 27.2
Cc1ccc(C(=O)n2nnc3ccccc32)cc1	none (no result: Measles CPE, BB579 growth dn, MDM2 E3 inh, RAM network inh, Yeast lifespan up)
COc1ccc(-c2csc(NC(=O)C3COc4ccccc4O3)n2)cc1OC (stereo not drawn)	RAM network inh 10.2 (no result: Measles CPE, BB579 growth dn, Yeast lifespan up, INS promoter inh)
CCOC(=O)c1c(-c2ccc(C)o2)csc1NC(=O)CSc1nnc(C)s1	RAM network inh 11.0 (no result: INS promoter inh)
CCN(CC)S(=O)(=O)c1cccc(NC(=O)c2ccccc2Br)c1	INS promoter inh 76.9 (no result: Measles CPE, BB579 growth dn, Yeast lifespan up)
COCc1cc(C)nc(N/N=C/c2ccc(Cl)c(Cl)c2)c1C#N	none
COc1ccc(/C=N/NC(=O)C2COc3ccccc3O2)cc1OC (stereo not drawn)	none (no result: Measles CPE, BB579 growth dn, Yeast lifespan up)
O=C(CCC(=O)c1cccs1)c1cccs1	INS promoter inh 81 (no result: Yeast lifespan up)
Cc1cc(/C=N/NC(=O)c2cccs2)c(C)n1-c1ccccc1	Measles CPE 76.9
O=C(NC1CCCCC1)C(c1ccncc1)N(CC1CCCO1)C(=O)C(F)(F)F (stereo not drawn)	INS promoter inh 90.0
N#Cc1c(Nc2ccccc2)sc(C(=O)c2ccc(F)cc2)c1N	RAM network inh 11
CC(=O)NC(Cc1ccccc1)C(=O)N1CCN(C(=O)c2ccco2)CC1 (stereo not drawn)	Measles CPE 36.4
COC(=O)c1ccc(N2C(=O)CC(N(C)CCc3ccc(OC)c(OC)c3)C2=O)cc1 (stereo not drawn)	Measles CPE 138.4
COc1c(Br)cc(Br)cc1/C=N/n1c(C)nnc1C	Yeast lifespan up 36.6
CNC(=O)c1cc2c(=O)n3cccc(C)c3nc2n(C(C)C)c1=N	none
O=C(COC(=O)CNS(=O)(=O)c1cccc(Br)c1)NC(=O)Nc1ccc2c(c1)OCCO2	none
CC(=O)c1c(C)nc2ccccc2c1N	INS promoter inh 88
O=C1CC(NC23CC4CC(CC(C4)C2)C3)C(=O)N1c1ccc2c(c1)OCO2 (stereo not drawn)	Measles CPE 32
Cc1ccc(-n2nnnc2SCC(=O)NC(C(=O)O)(c2ccccc2)c2ccccc2)cc1C	none (no result: Measles CPE, BB579 growth dn, Yeast lifespan up, INS promoter inh)
N#Cc1cc2c(nc1SCc1ccc(Cl)cc1)CCCC2	RAM network inh 8.7 (no result: Yeast lifespan up)
O=C(NC1CCCCC1)c1ccc(COCC(F)(F)F)o1	none (no result: MDM2 E3 inh)
COc1ccc(NC(=O)CSc2nnnn2-c2ccc(OC)cc2)cc1	none
CCC(C(=O)NNC(=O)c1cnccn1)c1ccccc1 (stereo not drawn)	none (no result: INS promoter inh)
CCOC(=O)c1sc(NC(=O)c2cccc(S(=O)(=O)N(CC)CC)c2)cc1C	RAM network inh 10.5 (no result: INS promoter inh)
Cc1cc(/C=N/NC(=O)c2ccncc2)c(C)n1-c1ccccc1	none
CCCC(=O)C1C(=O)CC(C)(C)C(c2cc(C)no2)C1=O (stereo not drawn)	Yeast lifespan up 56
CC1Nc2ccccc2C(=O)N1NC(=O)c1ccc(Br)cc1 (stereo not drawn)	none (no result: Measles CPE, BB579 growth dn, Yeast lifespan up)
CCOC(=O)C1=C(CC)Nc2ccccc2N=C1NC(=O)Nc1ccccc1OC	none
Cc1cccc(-n2c(N)cc(=O)[nH]c2=S)c1C	none
O=C1N(c2cccc3ccccc23)C(c2ccccc2)N2CCCN12 (stereo not drawn)	Measles CPE 20.2
COc1cc([N+](=O)[O-])cc(/C=N/NC(=O)CSc2ccccn2)c1O	none (no result: Measles CPE, BB579 growth dn, RAM network inh, Yeast lifespan up, INS promoter inh)
CCCCOc1ccc(/C(N)=N/O)cc1	none (no result: INS promoter inh)
O=C(NNC(=S)NC(=O)c1cccs1)c1ccc(NC(=O)c2ccccc2)cc1	none

Screens as filed in PubChem.
